Cl transport mod: KCC2 (human) Cl- transport modulation; Q9H2X9; KCC2 cells, thallium flux FluoZin-2 fluorescence; B-score of Tl+ flux slope (higher = more flux/activation; lower = inhibition) at 10 µM; 2.2% of 190,000 active; AID 1456;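 active = thallium flux slope and its plate-corrected score both differing from the plate sample mean at a set confidence after two filtering rounds, in either direction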;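 note: slope of fluorescence scaled to starting intensity during 10 to 20 s after thallium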
KCNK3 inh: human KCNK3 channel inhibition, primary screen | CHO-KCNK3 thallium flux, FluxOR fluorescence; active compounds read low | B-score at 10 µM | 0.84% of 340,000 active | AID 602410;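 active = B-score under library mean minus 4 SD, starting fluorescence ratio at most library mean plus 5 SD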;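 note: more negative B-score means stronger inhibition of thallium flux through KCNK3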
hERG protect: hERG (human) protection from proarrhythmic block. Q12809. CHO-hERG, FluxOR thallium flux, dofetilide IC70 present. activation (rescue from dofetilide block), less the hit threshold, % at 10 µM. 0.51% of 310,000 active. AID 1511;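 active = activation above the mean of controls blocked by dofetilide plus 5 SD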;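 note: thallium influx through hERG after potassium depolarization seen as dye fluorescence rise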
Target sequence (Q12809 whole entry, looked up): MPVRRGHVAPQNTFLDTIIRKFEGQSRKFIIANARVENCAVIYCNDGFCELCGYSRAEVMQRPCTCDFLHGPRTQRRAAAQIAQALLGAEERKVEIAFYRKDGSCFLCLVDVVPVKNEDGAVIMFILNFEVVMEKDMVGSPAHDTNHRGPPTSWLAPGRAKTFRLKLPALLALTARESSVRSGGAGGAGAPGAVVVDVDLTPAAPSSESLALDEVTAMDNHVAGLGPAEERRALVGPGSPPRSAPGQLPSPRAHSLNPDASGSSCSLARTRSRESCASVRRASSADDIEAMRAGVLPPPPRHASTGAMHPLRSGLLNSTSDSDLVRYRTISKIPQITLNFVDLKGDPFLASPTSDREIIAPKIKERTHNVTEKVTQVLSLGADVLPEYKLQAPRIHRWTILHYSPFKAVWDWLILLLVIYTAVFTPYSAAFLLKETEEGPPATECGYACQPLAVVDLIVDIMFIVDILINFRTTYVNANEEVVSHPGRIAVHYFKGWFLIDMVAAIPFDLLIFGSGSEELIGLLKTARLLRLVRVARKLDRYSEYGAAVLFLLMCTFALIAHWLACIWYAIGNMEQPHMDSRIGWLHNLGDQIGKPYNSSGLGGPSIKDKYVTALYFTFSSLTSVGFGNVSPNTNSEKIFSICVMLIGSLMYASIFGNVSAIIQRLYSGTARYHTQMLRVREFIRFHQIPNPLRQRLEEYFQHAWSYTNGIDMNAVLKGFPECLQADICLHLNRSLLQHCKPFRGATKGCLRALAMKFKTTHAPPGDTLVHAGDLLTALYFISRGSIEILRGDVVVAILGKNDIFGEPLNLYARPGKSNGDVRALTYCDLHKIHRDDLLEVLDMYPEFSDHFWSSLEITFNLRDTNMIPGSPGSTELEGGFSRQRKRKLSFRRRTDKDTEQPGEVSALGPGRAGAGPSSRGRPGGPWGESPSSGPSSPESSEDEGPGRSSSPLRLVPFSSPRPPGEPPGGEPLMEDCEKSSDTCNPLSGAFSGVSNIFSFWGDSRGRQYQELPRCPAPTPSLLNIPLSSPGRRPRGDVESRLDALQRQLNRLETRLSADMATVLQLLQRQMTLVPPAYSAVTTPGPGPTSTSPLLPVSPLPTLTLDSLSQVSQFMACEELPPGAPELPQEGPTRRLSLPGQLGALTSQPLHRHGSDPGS
KCNQ1 pot: potentiates or activates the human KCNQ1 potassium channel; P51787; CHO-K1 KCNQ1, thallium flux FluxOR fluorescence; active compounds read high; B-score at 10 µM; 0.35% of 310,000 active; AID 2648;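 active = fluorescence ratio B-score, a plate-corrected score, at least three library SD, with initial intensity B-score within 5 SD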
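assay system = KCNQ1-transfected CHO-K1 cells | medium = assay buffer with matched DMSO | probe or stimulus = depolarizing K+/Tl+ stimulus, K2SO4 and Tl2SO4 each 12.5 mM in 5x stock | dosing = single dose | incubation = dye 90 min, compound 20 min, room temperature | detection = kinetic FluxOR fluorescence, 10 s baseline plus 110 s post-stimulus | evaluation = ratio B score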
KCNK9 block: blocks the human KCNK9 two-pore domain potassium channel; HEK293 KCNK9, FluxOR thallium flux fluorescence; active compounds read low; B-score at 10 µM; 1.2% of 310,000 active; AID 488922;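 active = ratio B-score over 3 SD below the library mean, with starting fluorescence within 5 SD of its mean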;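 note: negative B-score means less thallium flux so channel inhibition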
KCNQ1 block: human KCNQ1 channel inhibition | B-score at 10 µM | CHO-K1 KCNQ1, FluxOR thallium flux fluorescence; active compounds read high | 1.3% of 310,000 active | AID 2642 | P51787;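 active = compounds whose thallium flux B-score, printed positive for inhibition, exceeds three library SD while starting fluorescence stays within three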;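 note: channel opened by potassium depolarization with thallium stimulus after 20 min compound exposure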
Hits are given with their value; i = inactive; nt = no result given. Compounds with a hit are over-represented: about 4.1% of the library has one in this group of screens.

SMILES	Cl transport mod	KCNK3 inh	hERG protect	KCNQ1 pot	KCNK9 block	KCNQ1 block
Cn1c(NCC2CCCO2)nc2c1c(=O)n(Cc1ccccc1)c(=O)n2C (centres undefined)	nt	i	i	i	i	i
CC(C)Oc1cccc(C(=O)C2CCCN(C(=O)c3cncs3)C2)c1 (centres undefined)	nt	i	i	i	i	i
O=C(CNc1cccc([N+](=O)[O-])c1)N/N=C/c1ccc(F)cc1	i	i	9.9	i	i	i
COc1cc(OC)cc(C(=O)NNC(=O)c2ccc3ccccc3n2)c1	nt	i	nt	nt	nt	nt
COc1ccc(C)cc1NC(=O)C(OC(=O)CNC(=O)c1cc(C)cc(C)c1)c1ccccc1 (centres undefined)	i	i	i	i	-8	i
Cn1c(=O)c2cc(S(=O)(=O)NCCC(=O)N3CC=C(c4ccccc4)CC3)ccc2n(C)c1=O	i	i	nt	nt	nt	nt
O=C1CC2(CCN(C(=O)c3cccc(Br)c3)CC2)Oc2ccccc21	nt	i	i	i	i	i
CCOC(=O)c1cc2c(c(CCO)n1)[C@@H](CCO)N(S(=O)(=O)C(C)(C)C)C2	nt	i	nt	nt	nt	nt
COc1cccc(C(=O)CC(=O)C(=O)Nc2ccc(C)cc2Cl)c1	nt	i	30.6	i	i	i
Fc1ccccc1NC(=S)N/N=C/c1ccccc1Br	6.2	i	i	i	i	i
CNC(=O)NC(=O)C(NC1CCCc2ccccc21)c1ccccc1 (centres undefined)	nt	i	i	i	i	i
Cc1ccnc(NC(=O)CNC(=O)c2ccco2)c1	nt	i	i	i	i	i
CC(=O)Nc1ccc(NC(=O)CN2CCN(c3cccc(C(F)(F)F)c3)CC2)cc1	i	i	i	i	i	i
CCc1nnc(NC(=O)CSc2nc(-c3ccccc3)cc(-c3ccc(OC)cc3)c2C#N)s1	i	i	6.4	i	i	i
Cc1c(OCC(=O)N2CCC(C(=O)NCCCC(=O)O)CC2)ccc2c1oc(=O)c1ccccc12	nt	i	i	i	i	i
CC1CCCN(C(=O)C2CC(=O)N(c3ccc(Cl)cc3)C2)C1 (centres undefined)	nt	i	i	i	i	i
O=C(Nc1cc(S(=O)(=O)N2CCCCC2)ccc1O)c1ccccc1NS(=O)(=O)c1ccc(F)cc1	i	i	i	i	i	i
O=C(N/N=C\c1ccc(Cl)s1)c1cccs1	19	i	i	i	i	i
Cc1cccc2nc3ccccc3cc12	nt	i	i	i	i	i
O=C(Nc1cccc(C(F)(F)F)c1)c1cccc(NS(=O)(=O)c2ccc(O)c(C(=O)O)c2)c1	nt	i	i	i	i	i
COc1cc(CNC(C)(C)CO)cc(Br)c1OCc1ccc(Cl)cc1Cl	nt	i	i	i	-6.6	i
Cc1ccc(/C=C/c2ccc(N(C)C)cc2)[n+](C)c1	nt	i	i	i	i	9
OCCN(CCO)c1ccc(C(c2ccc(Cl)cc2)c2ccc(N(CCO)CCO)cc2Cl)c(Cl)c1	i	i	i	8	i	i
CN(C(=O)COC(=O)c1ccc(Br)c(S(=O)(=O)N2CCOCC2)c1)C1CCCCC1	nt	i	nt	nt	nt	nt
Cc1cc(Cl)ccc1OCC(=O)NNC(=O)C1CCCO1 (centres undefined)	i	i	i	26	i	i
SMILES	Cl transport mod	KCNK3 inh	hERG protect	KCNQ1 pot	KCNK9 block	KCNQ1 block
Cc1cc(C(=O)CSc2nnc(N)s2)c(C)n1Cc1cccs1	i	i	i	i	i	i
N#Cc1ccccc1OCC(=O)OCC(=O)c1ccc2c(c1)NC(=O)CO2	i	i	5.4	i	i	i
CS(=O)(=O)c1ccccc1C(=O)Nc1ccc(-c2nc3ccccc3[nH]2)cc1	nt	i	i	i	i	i
O=C(c1ccc([N+](=O)[O-])cc1)N1CCN(c2ncccn2)CC1	nt	i	i	i	i	i
CN(C)c1ccc(N=Cc2nc(-c3ccccc3)oc2OC(=O)c2cccc(Br)c2)cc1	i	i	i	i	-6.6	i
Cc1ccc(Cl)cc1NC(=S)NCCCSC1CCCCC1	i	i	i	i	i	8
Cc1nc(Nc2ccncc2)c2oc3ccccc3c2n1	nt	i	i	i	i	i
Cc1nnc(SCC(=O)N2c3ccccc3CC2C)s1 (centres undefined)	i	i	i	i	i	i
CCN(CC)C(=O)c1sc2nc(-c3cccs3)cc(-c3cccs3)c2c1N	i	i	i	i	-9.25	7
CCOc1cc(/C=C(\C#N)C(=O)Nc2cccc(C(=O)O)c2)ccc1OCc1ccccc1Cl	nt	i	i	i	i	6
COC(=O)c1ccc(=O)n(-c2ccc(OC)cc2)c1	8.16	i	i	i	i	i
CC(/C=N/n1c(C2CCCCC2)n[nH]c1=S)=C\c1ccccc1	i	i	i	21	i	i
CCOc1cc2[nH]c(=S)n(C(C)C)c(=O)c2cc1OCC	9.73	i	i	i	i	i
OC(c1ccccc1)C(O)C(c1ccccc1)N1CCCCC1 (centres undefined)	nt	i	nt	nt	nt	nt
O=C(NCCSc1c(-c2ccccc2)[nH]c2ccccc12)c1cc2ccccc2oc1=O	i	i	i	i	i	i
CC(C)(C)C(=O)Nc1cccc(OC(F)(F)C(F)Cl)c1 (centres undefined)	i	i	i	i	-6.95	i
O=C(c1ccc(F)cc1)N1CCN(Cc2ccccc2)CC1	nt	i	i	i	i	i
COc1ccc(Br)cc1C(=O)NC(=S)Nc1c(C)n(C)n(-c2ccccc2)c1=O	nt	i	4.8	i	i	i
CCC(C)N(C(=O)Cn1cnc2c1c(=O)n(C)c(=O)n2C)C1CCS(=O)(=O)C1 (centres undefined)	nt	i	i	i	i	i
CCN(CC)c1cnn(C/C(=N\OC)c2ccc(Cl)cc2)c(=O)c1Br	-3.7	i	i	i	i	i
O=C(OCn1ncc(Br)c(Br)c1=O)c1ccc(F)cc1	-4.7	i	i	i	i	i
CCN(C(=O)COC(=O)c1ccccc1Cc1ccccc1)C1CCS(=O)(=O)C1 (centres undefined)	nt	i	i	i	i	i
CCN(CC)S(=O)(=O)c1ccc(C(=O)OCCN2C(=O)c3cccc4c(N5CCOCC5)ccc(c34)C2=O)cc1	i	i	i	i	i	6
Cc1cccc2sc(NC(=O)C3CCN(S(=O)(=O)c4cc([N+](=O)[O-])ccc4Cl)CC3)nc12	i	i	i	i	i	11
O=C(Oc1ccc2c(c1)O/C(=C\c1ccncc1)C2=O)c1cccs1	i	i	i	i	i	i
Cc1ccc(N=c2ssnc2Cl)cc1	i	i	i	i	i	i
CNc1nc(=S)[nH]c2ccccc12	i	i	i	i	i	i
COc1ccc(-c2csc3ncnc(N4CCN(S(=O)(=O)c5cccc(Br)c5)CC4)c23)cc1	nt	i	i	i	i	i
C=CCOC(=O)C1=C[C@H](c2csc3ccccc23)C[C@H](OCc2ccc(CO)cc2)O1	nt	i	i	i	i	6

Screens (PubChem BioAssay)
